According to ChEMBL document CHEMBL3351599, “Extending the N-linked aminopiperidine class to the mycobacterial gyrase domain: pharmacophore mapping from known antibacterial leads” (Eur J Med Chem, 2014):
Values after ≈ are worked out from the molar mass of the structure shown.

Key:
[1] = Cytotoxicity against mouse RAW264.7 cells at 100 uM after 48 hrs by MTT assay; assay type: cell-based; details: read-out: INH
In short: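 Cells seeded at 5 × 10⁵ per well with test compound at a range of concentrations. Incubated 48 h at 37 °C under 5% CO₂/[…]. MTT reagent (10 mg mL⁻¹ stock) added about 4 h before the end. Plate centrifuged, supernatant removed and formazan dissolved in DMSO. Absorbance read at 560 nm against a blank. Triplicate wells per concentration.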

[2] = test system: Mycobacterium tuberculosis; experiment: Inhibition of Mycobacterium tuberculosis GyrA/GyrB using relaxed pBR322 as substrate at 0.97 uM after 30 mins by DNA supercoiling assay
In short: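 Gyrase supercoiling reaction: GyrA/GyrB heterotetramer (1 U), relaxed pBR322, 1 mM ATP, HEPES-KOH pH 7.9 buffer, 30 min at 37 °C. Compounds were tested in a series of 250, 62.5, 15.6, 3.9 and 0.97. Products were resolved on 1% agarose with ethidium staining, and inhibition was quantified relative to control.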

[3] = Selectivity index, ratio of CC50 for mouse RAW264.7 cells to MIC for Mycobacterium tuberculosis H37Rv; assay type: toxicity; details: read-out: Selectivity Index
In short: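 Ratio of CC50 to MABA MIC against H37Rv. […] MTT was added 4 h before the end, formazan was dissolved in DMSO and absorbance read at 560 nm. Each concentration was run in triplicate.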

[4] = (§1) Inhibition of Mycobacterium tuberculosis GyrA/GyrB using relaxed pBR322 as substrate after 30 mins by DNA supercoiling assay
[5] = test system: Mycobacterium tuberculosis; experiment: Antimycobacterial activity against Mycobacterium tuberculosis H37Rv after 7 days by microplate alamar blue assay; assay type: functional; details: 168 h
In short: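 M. tuberculosis H37Rv inoculum taken from fresh LJ medium, resuspended in 7H9-S (7H9 broth, 0.1% casitone, 0.5% glycerol, OADC), adjusted to McFarland No. 1 and diluted 1:20. Two-fold serial dilutions were tested over a range of 25 to 0.78. Plates were incubated 7 days at 37 °C, then alamar blue was added and incubated overnight. Blue-to-pink colour change read as growth; MIC determined.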

[6] = test system: Mycobacterium tuberculosis; experiment: as §1

Compound | cytotoxicity at 48 h, 100 µM [1] | inhibition [2] | selectivity ratio [3] | IC50 [4] | MIC [5] | inhibition [6]
COc1cnc2ccc(=O)n(CCN3CCC(NC(=S)Nc4ccccc4)CC3)c2c1 | 37.6% | > 74% | > 14 | 5.2 µM | 7.14 µM (≈ 3.12 µg/mL) | –
COc1cnc2ccc(=O)n(CCN3CCC(NC(=S)Nc4ccc(F)cc4)CC3)c2c1 | 38.5% | > 75% | > 29.2 | 4.1 µM | 3.42 µM (≈ 1.56 µg/mL) | –
Cc1ccc(NC(=S)NC2CCN(CCn3c(=O)ccc4ncc(F)cc43)CC2)cc1 | 38.6% | > 66% | > 28.2 | 3.6 µM | 3.54 µM (≈ 1.56 µg/mL) | –
COc1cnc2ccc(=O)n(CCN3CCC(NC(=S)Nc4ccc(C)cc4)CC3)c2c1 | 38.8% | > 80% | > 28.9 | 3.8 µM | 3.45 µM (≈ 1.56 µg/mL) | –
O=c1ccc2ncc(F)cc2n1CCN1CCC(NC(=S)Nc2ccc(F)cc2)CC1 | 38.5% | > 61% | > 14.7 | 7.1 µM | 6.8 µM (≈ 3.02 µg/mL) | –
COc1ccc(NC(=S)NC2CCN(CCn3c(=O)ccc4ncc(F)cc43)CC2)cc1 | 30.8% | > 65% | > 58.5 | 1.8 µM | 1.71 µM (≈ 0.779 µg/mL) | –
COc1ccc(CNC(=O)NC2CCN(CCn3c(=O)ccc4ncc(OC)cc43)CC2)cc1 | 39.5% | > 99% | > 29.9 | 2.76 µM | 3.35 µM (≈ 1.56 µg/mL) | –
COc1ccc(NC(=O)NC2CCN(CCn3c(=O)ccc4ncc(F)cc43)CC2)cc1 | 25.5% | > 72% | > 30.9 | 2.2 µM | 3.23 µM (≈ 1.42 µg/mL) | –
O=C(Nc1ccc(Cl)cc1)NC1CCN(CCn2c(=O)ccc3ncc(F)cc32)CC1 | 25.7% | > 69% | > 77.5 | 0.3 µM | 1.29 µM (≈ 0.573 µg/mL) | –
COc1cnc2ccc(=O)n(CCN3CCC(NC(=O)Nc4ccc(F)cc4)CC3)c2c1 | 31.5% | > 82% | > 161 | 0.078 µM | 0.62 µM (≈ 0.272 µg/mL) | Dose-dependent effect
